Among the data in ChEMBL document CHEMBL1165902, “Synthesis and antiproliferative activity of oxazinocarbazole and N,N-bis(carbazolylmethyl)amine derivatives” (Eur J Med Chem, 2010) are IC50 and Activity values, retold here.

pIC50: −log10 of the molar value.

Assay [1] deals with MCF7. Put plainly: Antiproliferative activity against human MCF7 cells after 72 hrs by WST1 assay. Type of assay: functional, cell-based. Conditions: MCF7, 72 h. Put shortly: (§1)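 Seeding densities (cells/mL) were CEM 0.2×10^6, Jurkat 0.6×10^6, Raji 0.4×10^6, MCF-7 0.2×10^6 and Caco-2 0.2×10^6, in RPMI 1640 with 10% FCS, non-essential amino acids, pyruvate, glutamine and gentamicin. Cells were exposed to 12.5–100 µM (DMSO stocks, 0.1% DMSO controls) for 72 h at 37 °C. WST-1 was added for 4 h and read at 492 nm. IC50 is for 50% growth inhibition.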
On the technique in general: Tetrazolium dyes change colour on reduction, which living cells bring about.

The test system of assay [2] is Raji. Put plainly: Antiproliferative activity against human Raji cells after 72 hrs by WST1 assay. Type of assay: functional, cell-based. Put shortly: as §1
In assay [3] the test system is CCRF-CEM. Put plainly: Antiproliferative activity against human CEM cells after at 100 uM 72 hrs by WST1 assay. Type of assay: functional. Summed up: (§2)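 Cells were exposed to compound for 72 h at 37 °C in RPMI 1640 with 10% FCS. Densities (cells/mL) were CEM 0.2×10^6, Jurkat 0.6×10^6, Raji 0.4×10^6, MCF-7 and Caco-2 0.2×10^6. WST-1 was then added for 4 h and absorbance read at 492 nm. Living cells are given as % of untreated-control OD (100 = no activity), with 0.1% DMSO vehicle controls and etoposide as positive control.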

The subject of assay [4] is Raji. As to the kind of experiment: Antiproliferative activity against human Raji cells at 100 uM after 72 hrs by WST1 assay. Type of assay: functional. Summed up:
as §2

The subject of assay [5] is Jurkat. As to the kind of experiment: Antiproliferative activity against human Jurkat cells after 72 hrs by WST1 assay. Type of assay: functional, cell-based. Summed up: as §1
The test system of assay [6] is Caco-2. Put plainly: Antiproliferative activity against human Caco-2 cells after 72 hrs by WST1 assay. Conditions: Caco-2, 72 h. Type of assay: functional, cell-based. Put shortly: as §1
Assay [7] relates to MCF7. Put plainly: Antiproliferative activity against human MCF7 cells at 100 uM after 72 hrs by WST1 assay. Type of assay: functional. Put shortly: as §2
Assay [8] concerns CCRF-CEM. Put plainly: Antiproliferative activity against human CEM cells after 72 hrs by WST1 assay. Type of assay: functional, cell-based. Put shortly:
as §1

Assay [9] concerns Jurkat. Put plainly: Antiproliferative activity against human Jurkat cells at 100 uM after 72 hrs by WST1 assay. Type of assay: functional. Summed up:
as §2

Assay [10] deals with Caco-2. As to the kind of experiment: Antiproliferative activity against human Caco-2 cells at 100 uM after 72 hrs by WST1 assay. Type of assay: functional. Put shortly: as §2

As to `C=CCN1COc2cc3c(cc2C1)c1ccccc1n3C`, the pIC50 was 4.20 with MCF7 [1]; 4.25 in the assay on Raji [2]; 4.30 in the assay on Jurkat [5]; 4.49 in the assay on Caco-2 [6]; 4.30 in the assay on CCRF-CEM [8]. Moreover, the Activity in the assay on CCRF-CEM [3] is 1.5%; in the assay on Raji [4], 10.5%; in the assay on MCF7 [7], 1.5%; with Jurkat [9], 1.5%; in the assay on Caco-2 [10] it was 2.5%.

As to `Cc1ccc(CN2COc3cc4c(cc3C2)c2ccccc2n4C)cc1`, the pIC50 is 4.12 with MCF7 [1]; 4.14 in the assay on Raji [2]; 4.15 in the assay with Jurkat [5]; 4.24 in the assay on Caco-2 [6]; 4.16 in the assay on CCRF-CEM [8]. Besides, the Activity was 1% with CCRF-CEM [3]; 27% in the assay with Raji [4]; 27.5% in the assay on MCF7 [7]; 2.5% in the assay with Jurkat [9]; 6.5% with Caco-2 [10].

Regarding `CC(C)=CCn1c2ccccc2c2c3c(ccc21)CN(Cc1ccccc1)CO3`, the pIC50 in the assay on MCF7 [1] is 4.12; in the assay with Raji [2], 4.41; in the assay with Jurkat [5] it was 4.26; in the assay with Caco-2 [6] it was 4.12; in the assay on CCRF-CEM [8], 4.42. The Activity in the assay on CCRF-CEM [3] amounted to 5.5%; with Raji [4], 7%; in the assay on MCF7 [7] it was 27.5%; with Jurkat [9], 7.5%; in the assay on Caco-2 [10], 53%.

As to `Cn1c2ccccc2c2cc3c(cc21)OCN(Cc1ccccn1)C3`, the pIC50 in the assay with MCF7 [1] was 4.25; in the assay with Raji [2], 4.92; in the assay with Jurkat [5] it was 4.94; in the assay with Caco-2 [6], 4.36; in the assay on CCRF-CEM [8], 4.78. Also, the Activity in the assay with CCRF-CEM [3] is 1.5%; with Raji [4] it was 38%; with MCF7 [7], 5%; with Jurkat [9] it was 3.5%; in the assay with Caco-2 [10] it was 7.5%.

For the molecule `Cn1c2ccccc2c2ccc3c(c21)CN(Cc1ccccc1)CO3`, the pIC50 was 4.14 in the assay with MCF7 [1]; 4.12 in the assay with Raji [2]; 4.13 with Jurkat [5]; 4.20 in the assay on Caco-2 [6]; 4.15 in the assay with CCRF-CEM [8]. Also, the Activity in the assay on CCRF-CEM [3] is reported as 1.5%; with Raji [4], 31.5%; with MCF7 [7] it was 60.5%; with Jurkat [9], 5.5%; in the assay on Caco-2 [10], 6%.

Take `CC(c1ccccc1)N1COc2cc3c(cc2C1)c1ccccc1n3C` (stereo not given): the pIC50 in the assay on MCF7 [1] was 4.20; in the assay on Raji [2] it was 4.24; in the assay on Jurkat [5], 4.43; in the assay on Caco-2 [6], 4.42; in the assay on CCRF-CEM [8] it was 4.60. The Activity in the assay with CCRF-CEM [3] is listed as 0.5%; with Raji [4], 18.5%; in the assay with MCF7 [7] it was 0%; in the assay with Jurkat [9], 1%; with Caco-2 [10], 2%.

In general, pIC50 refers to −log10 of the IC50, conventionally taken in molar units. Low readings indicate a high IC50, high ones a low IC50.
